{"source": "paper PMC13031150", "about": "(Acta Pharmaceutica Sinica. B, 2025)", "key": {"[1]": {"system": "KBM5 cells", "experiment": "CCK-8 cell viability assay, including SynergyFinder synergy analysis", "type": "cell-based, human", "conditions": "NG52 combined with imatinib, KBM5, 24 h, CCK-8, SynergyFinder", "summary_of_the_method": "(§1)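 Viability was read by CCK-8. […] A second test compound, 0–80 μmol/L alone or with a TKI, was given for 12 h. δ-scores came from SynergyFinder: >10 synergy, <−10 antagonism. SEM, n = 3.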"}, "[2]": {"system": "KBM5-T315I cells", "experiment": "Autophagy readouts", "type": "cell-based, human"}, "[3]": {"system": "KBM5-T315I cells", "experiment": "CCK-8 cell viability assay, including SynergyFinder synergy analysis", "type": "cell-based, human", "summary_of_the_method": "as §1"}, "[4]": {"system": "BCR-ABL", "experiment": "BCR-ABL protein level by Western blot", "type": "cell-based, human", "conditions": "KBM5-T315I, NG52 0–50 μmol/L, 24 h, dose-dependent"}, "[5]": {"system": "KBM5-T315I cells", "experiment": "LDH / lactate production", "type": "cell-based, human", "conditions": "NG52 6.25–50 μmol/L, 24 h"}, "[6]": {"system": "KBM5-T315I xenograft", "experiment": "Subcutaneous KBM5-T315I xenograft in NOD/SCID mice", "type": "in vivo, mouse", "conditions": "CPU-216 20 mg/kg, NG52 100 mg/kg"}, "[7]": {"system": "VCP phosphorylation in KBM5-T315I cells", "experiment": "VCP phosphorylation in cells", "type": "cell-based, human", "conditions": "50 μmol/L NG52, 24 h", "summary_of_the_method": "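KBM5-T315I cells were treated 24 h with test compound. Lysates were immunoprecipitated with anti-VCP antibody and immunoblotted with a pan-phospho-Ser/Thr antibody.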"}, "[8]": {"system": "VCP-KD-KBM5-T315I cells", "experiment": "CCK-8 cell viability with synergy analysis in VCP-knockdown cells", "type": "cell-based, human", "conditions": "NG52 combined with imatinib, 24 h", "summary_of_the_method": "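Viability was read by CCK-8, and δ-scores were computed in SynergyFinder (>10 synergy, <−10 antagonism).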"}, "[9]": {"system": "KBM5-T315I-PGK1-KD, PGK1-OE and PGK1-T378P cells", "experiment": "CCK-8 cell viability in PGK1-modified KBM5-T315I cells", "type": "cell-based, human", "conditions": "KBM5-T315I-PGK1-KD versus KBM5-T315I, 24 h", "summary_of_the_method": "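KBM5-T315I lines were empty-vector (NC), PGK1-overexpressing (OE), shPGK1 knockdown (KD), or KD re-transfected with PGK1-WT or PGK1-T378P cDNA. […] WT, OE, KD and T378P cells received test compound 0–80 μmol/L for […]. Viability was read by CCK-8; SEM, n = 3.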"}, "[10]": {"system": "KBM5-T315I cells-bearing NOD/SCID mice", "experiment": "Tail-vein KBM5-T315I leukemia model in NOD/SCID mice", "type": "in vivo, mouse", "conditions": "single agent: imatinib 100 mg/kg, CPU-216 20 mg/kg", "summary_of_the_method": "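Female NOD/SCID mice aged 4–6 weeks received sublethal irradiation (1.8 Gy), then KBM5-T315I cells by tail vein within 24 h. After 7 days of engraftment, dosing was on alternate days for 4 weeks, with saline as vehicle. Peripheral-blood human CD45⁺ cells were measured by flow cytometry, along with spleen weight and Kaplan–Meier survival. SEM, n ≥ 3.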"}, "[11]": {"conditions": "KBM5-T315I, Western blot, NG52 dose-dependent, CPU-216 0–6 μmol/L, 0–12 h"}}, "data": [{"smiles": "CC(C)n1cnc2c(Nc3cccc(Cl)c3)nc(NCCO)nc21", "note": "[NG52]", "values": [{"measurement": "Synergy score (δ-score)", "setting": "[1]", "result": "−7.32"}, {"measurement": "Formation of LC3 puncta", "setting": "[2]; KBM5-T315I transfected with GFP-LC3B", "result": "promote"}, {"measurement": "Beclin 1 ubiquitination", "setting": "[2]; KBM5-T315I, NG52 50 μmol/L with 10 μmol/L MG132, 24 h", "result": "decreased"}, {"measurement": "Beclin 1 expression and LC3B-II/LC3B-I ratio", "setting": "[2]; [11]", "result": "increased"}, {"measurement": "SQSTM1 expression", "setting": "[2]; [11]", "result": "reducing"}, {"measurement": "Autophagic vesicles (transmission electron microscopy)", "setting": "[2]; KBM5-T315I, NG52 50 μmol/L, CPU-216 6 μmol/L", "result": "marked increase"}, {"measurement": "Inhibitory effect on cell viability, KBM5-T315I versus KBM5", "setting": "[3]; 0–400 μmol/L, 24 h, CCK-8", "result": "better inhibitory effect on KBM5-T315I"}, {"measurement": "Synergy score", "setting": "[3]; NG52 combined with imatinib, KBM5-T315I pretreated with 3 μmol/L PKM2-IN-1", "result": 15.16}, {"measurement": "Synergy score (δ-score)", "setting": "[3]; NG52 combined with imatinib, NC (empty vector control) KBM5-T315I cells, 24 h", "result": 15.66}, {"measurement": "Synergy score (δ-score)", "setting": "[3]; NG52 combined with ponatinib, KBM5-T315I, 24 h, CCK-8, SynergyFinder", "result": 10.11}, {"measurement": "BCR-ABL expression", "setting": "[4]", "result": "reduced"}, {"measurement": "Effect on LDH levels", "setting": "[5]", "result": "no significant effect"}, {"measurement": "LC3B-II expression in tumor (immunofluorescence)", "setting": "[6]; imatinib 100 mg/kg", "result": "increased"}, {"measurement": "SQSTM1 expression in tumor (immunofluorescence)", "setting": "[6]; imatinib 100 mg/kg", "result": "decreased"}, {"measurement": "Tumor proliferation (Ki-67 staining)", "setting": "[6]; imatinib 100 mg/kg", "result": "significantly reduced"}, {"measurement": "Tumor volume", "setting": "[6]; intragastric every 48 h, 21 days", "result": "reduce"}, {"measurement": "VCP phosphorylation levels", "setting": "[7]", "result": "reduction"}, {"measurement": "Synergy score (δ-score)", "setting": "[8]", "result": 7.57}]}, {"smiles": "CC1=C(CSC(=S)N2CCCCC2)C(=O)c2ccccc2C1=O", "note": "[PKM2-IN-1]", "values": [{"measurement": "Effect on proliferation", "setting": "[3]; 3 μmol/L, 24 h, CCK-8, KBM5-T315I", "result": "did not affect"}, {"measurement": "Synergy score", "setting": "[3]; PKM2-IN-1 combined with imatinib, KBM5-T315I", "result": "−4.49"}]}, {"smiles": "Cc1ccc(NC(=O)c2ccc(CN3CCN(C)CC3)cc2)cc1Nc1nccc(-c2cccnc2)n1", "note": "[imatinib]", "values": [{"measurement": "Sensitivity of PGK1-knockdown cells to the TKI", "setting": "[9]", "result": "increased sensitivity"}, {"measurement": "Reduction of proportion of cells in the blood (HuCD45)", "setting": "[10]", "result": "less pronounced"}, {"measurement": "Splenomegaly", "setting": "[10]", "result": "alleviated"}]}, {"smiles": "Cc1ccc(C(=O)Nc2ccc(CN3CCN(C)CC3)c(C(F)(F)F)c2)cc1C#Cc1cnc2cccnn12", "note": "[ponatinib]", "values": [{"measurement": "Sensitivity of PGK1-knockdown cells to the TKI", "setting": "[9]", "result": "increased sensitivity"}]}]}
